Test results from ChEMBL document CHEMBL1133565 (J Med Chem, 2000).

Key:
[1] = target: T1, Sodium-dependent serotonin transporter (Homo sapiens, UniProt P31645); assay: Ratio of serotonin uptake to serotonin binding
Target sequence in this assay (P31645 whole entry, looked up): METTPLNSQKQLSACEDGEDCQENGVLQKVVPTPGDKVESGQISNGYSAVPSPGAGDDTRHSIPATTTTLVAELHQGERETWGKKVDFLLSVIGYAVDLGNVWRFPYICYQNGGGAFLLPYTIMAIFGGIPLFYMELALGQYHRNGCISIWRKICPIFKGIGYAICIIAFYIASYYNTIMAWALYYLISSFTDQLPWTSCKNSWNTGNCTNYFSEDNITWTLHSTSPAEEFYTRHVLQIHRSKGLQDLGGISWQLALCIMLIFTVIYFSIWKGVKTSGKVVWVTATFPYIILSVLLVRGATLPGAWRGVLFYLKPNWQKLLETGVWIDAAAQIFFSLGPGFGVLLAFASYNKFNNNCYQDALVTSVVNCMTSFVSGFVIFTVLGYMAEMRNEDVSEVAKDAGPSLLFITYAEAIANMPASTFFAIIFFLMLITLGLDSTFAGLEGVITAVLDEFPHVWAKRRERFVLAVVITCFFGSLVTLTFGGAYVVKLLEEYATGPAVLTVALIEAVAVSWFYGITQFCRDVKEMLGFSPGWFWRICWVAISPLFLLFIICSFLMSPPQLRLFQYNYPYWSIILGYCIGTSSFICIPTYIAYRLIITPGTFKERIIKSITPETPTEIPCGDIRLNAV

[2] = target: T2, Sodium-dependent dopamine transporter (Homo sapiens, UniProt Q01959); assay: Ratio of dopamine uptake to dopamine binding
[3] = target: T1, Sodium-dependent serotonin transporter; assay: Inhibition of reuptake of [3H]5-HT (20 nM) by serotonin transporter
In short: (§1)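 Uptake used whole confluent cells: hSERT in HEK293; hDAT in C6, later HEK293. Cells were washed and scraped in PBS at 25 °C, then preincubated 10 min with drug in Krebs HEPES at 25 °C. [3H]5HT or [3H]DA was added at 20 nM final for 10 min, then filtered on 0.05% polyethylenimine-soaked filters. Six drug concentrations, each in triplicate.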
Target sequence in this assay (P31645 whole entry): as the sequence (P31645 whole entry, looked up) above

[4] = target: T3, Sodium-dependent noradrenaline transporter (Homo sapiens, UniProt P23975); assay: Binding affinity against norepinephrine cloned human transporter using 40-80 pM [125I]RTI
Target sequence in this assay (P23975 whole entry): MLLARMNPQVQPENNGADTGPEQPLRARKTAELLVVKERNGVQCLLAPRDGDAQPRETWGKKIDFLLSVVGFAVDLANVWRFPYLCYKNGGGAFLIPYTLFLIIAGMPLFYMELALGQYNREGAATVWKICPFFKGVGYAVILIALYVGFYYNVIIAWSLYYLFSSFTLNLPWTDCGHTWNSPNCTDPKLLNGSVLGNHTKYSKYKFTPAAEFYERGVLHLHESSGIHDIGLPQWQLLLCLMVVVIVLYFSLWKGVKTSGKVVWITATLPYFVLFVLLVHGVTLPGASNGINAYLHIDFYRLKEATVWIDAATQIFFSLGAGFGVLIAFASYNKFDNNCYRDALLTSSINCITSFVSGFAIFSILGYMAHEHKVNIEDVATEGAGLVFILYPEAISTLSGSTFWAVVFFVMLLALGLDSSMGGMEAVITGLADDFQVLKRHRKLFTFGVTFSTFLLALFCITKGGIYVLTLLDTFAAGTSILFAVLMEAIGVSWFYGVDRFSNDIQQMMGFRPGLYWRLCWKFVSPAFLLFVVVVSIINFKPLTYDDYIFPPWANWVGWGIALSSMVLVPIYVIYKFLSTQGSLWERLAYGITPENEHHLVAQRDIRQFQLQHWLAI

[5] = target: Monoamine transporters; serotonin & dopamine (Homo sapiens) (UniProt P31645+Q01959); assay: Ratio of inhibition of serotonin uptake to inhibition of dopamine uptake; type: protein assay
Sequence of Monoamine transporters; serotonin & dopamine (Homo sapiens) (P31645 whole entry, looked up): as the sequence (P31645 whole entry, looked up) above
Sequence of Monoamine transporters; serotonin & dopamine (Homo sapiens) (Q01959 whole entry, looked up): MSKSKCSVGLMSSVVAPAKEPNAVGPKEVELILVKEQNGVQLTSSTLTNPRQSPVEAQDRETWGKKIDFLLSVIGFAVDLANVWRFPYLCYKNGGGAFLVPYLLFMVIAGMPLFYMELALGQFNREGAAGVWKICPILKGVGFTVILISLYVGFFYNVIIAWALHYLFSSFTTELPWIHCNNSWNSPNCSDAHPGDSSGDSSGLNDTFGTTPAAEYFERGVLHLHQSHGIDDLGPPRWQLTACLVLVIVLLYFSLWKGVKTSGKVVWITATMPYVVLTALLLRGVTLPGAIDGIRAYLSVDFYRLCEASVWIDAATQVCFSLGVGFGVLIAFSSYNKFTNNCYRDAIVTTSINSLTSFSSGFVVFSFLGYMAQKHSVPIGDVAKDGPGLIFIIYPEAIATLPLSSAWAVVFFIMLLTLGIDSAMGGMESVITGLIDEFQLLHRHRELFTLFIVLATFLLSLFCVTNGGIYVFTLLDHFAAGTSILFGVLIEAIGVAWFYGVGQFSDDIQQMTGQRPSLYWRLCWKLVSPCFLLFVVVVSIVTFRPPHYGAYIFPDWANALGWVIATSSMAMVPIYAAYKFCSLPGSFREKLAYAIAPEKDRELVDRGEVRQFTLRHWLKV

[6] = target: T2, Sodium-dependent dopamine transporter; assay: Binding affinity against cloned human dopamine transporter using 40-80 pM [125I]RTI.
In short: (§2)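 Membranes from cells expressing recombinant human transporters: DAT in C6 cells, later HEK293; SERT and NET in HEK293. Cells lysed (2 mM HEPES, 1 mM EDTA), spun at 30000g, resuspended in 0.32 M sucrose, about 15 µg protein. GF/C filtration. Duplicates; IC50 converted to Ki by Cheng-Prusoff.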

[7] = target: T3, Sodium-dependent noradrenaline transporter; assay: Inhibition of reuptake of [3H]-NE (20 nM) by norepinephrine transporter
Target sequence in this assay (P23975 whole entry): as the sequence (P23975 whole entry) above

[8] = target: T2, Sodium-dependent dopamine transporter; assay: Inhibition of reuptake of [3H]DA (20 nM) by dopamine transporter; in short: as §1
[9] = target: T1, Sodium-dependent serotonin transporter; assay: Binding affinity against cloned serotonin human transporter using 40-80 PM [125I]RTI; in short: as §2
Target sequence in this assay (P31645 whole entry): as the sequence (P31645 whole entry, looked up) above

[10] = species: Mus musculus; assay: Effective dose on 8 hr locomotor assay in mice (value is standard error of the population of 72 independent determinations); type: functional
In short: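 Groups of 8 nonhabituated male Swiss-Webster mice (Hsd:ND4, 2-3 months), dosed ip in 0.9% saline vehicle just before testing. Horizontal photobeam breaks counted in 10-min bins for 8 h from 0800 h, one mouse per chamber.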

[11] = Effective dose for generalization to 10 mg/kg cocaine in rat (value is standard error of the population of 88 independent determinations); type: functional
[12] = target: T3, Sodium-dependent noradrenaline transporter; assay: Ratio of norepinephrine uptake to norepinephrine binding
Target sequence in this assay (P23975 whole entry, looked up): as the sequence (P23975 whole entry) above

T2 sequence (Q01959 whole entry): as the sequence (Q01959 whole entry, looked up) above

SMILES	Ratio [1]	Ratio [2]	IC50 [3] [nM]	Ki [4] [nM]	Ratio [5]	Ki [6] [nM]	IC50 [7] [nM]	IC50 [8] [nM]	Ki [9] [nM]	ED50 [10] [mg/kg]	ED50 [11] [mg/kg]	Ratio [12]
CN(C)[C@H]1C[C@@H](c2ccc(Cl)c(Cl)c2)c2ccccc21 (relative stereo)	2.3	8.7	5.5	150	0.01	63	86	550	2.4			
CN(Cc1ccccc1)[C@H]1C[C@@H](c2ccc(Cl)c(Cl)c2)c2ccccc21 (relative stereo)	2.3		700	> 10000		> 10000	> 10000		300			
CN(C)[C@@H]1C[C@@H](c2ccc(Cl)c(Cl)c2)c2ccccc21 (stereo in doubt; (+)) [listing 1 of 2 here]			6.3	52		8.7	21	120	0.06	0.96		
CN(C)[C@@H]1C[C@@H](c2ccc(Cl)c(Cl)c2)c2ccccc21.O=C(O)/C=C\C(=O)O (relative stereo)			65	95		19	34	200	0.33	2.4	1.3	
CCCN(C)[C@@H]1C[C@@H](c2ccc(Cl)c(Cl)c2)c2ccccc21 (relative stereo)	2.1	1.4	190	400	0.56	250	640	340	91	1.7	1.5	1.6
CC(C)(C)N[C@H]1C[C@@H](c2ccc(Cl)c(Cl)c2)c2ccccc21 (relative stereo)		2.3	> 10000	1100		650	1800	1500	1700			1.6
CCN(C)[C@@H]1C[C@@H](c2ccc(Cl)c(Cl)c2)c2ccccc21 (relative stereo)	1.5	6.9	24	250	0.089	39	150	270	16	2.7		0.6
CN(C)[C@@H]1C[C@@H](c2ccc(Cl)c(Cl)c2)c2ccccc21 (relative stereo)	200	11			0.033							
CN([C@@H]1C[C@@H](c2ccc(Cl)c(Cl)c2)c2ccccc21)C(C)(C)C (relative stereo)		3	> 10000	440		890	1000	2700	4700			
CN([C@H]1C[C@@H](c2ccc(Cl)c(Cl)c2)c2ccccc21)C(C)(C)C (relative stereo)				2200		2800	> 10000	> 10000	> 10000			
CN(C)[C@@H]1C[C@@H](c2ccc(Cl)c(Cl)c2)c2ccccc21 (stereo in doubt; (-)) [listing 1 of 2 here]			130	130		38	130	650	3.6			
CCN[C@H]1C[C@@H](c2ccc(Cl)c(Cl)c2)c2ccccc21	4	11	19		0.02	140	170	1000	4.7			
CCN(C)[C@H]1C[C@@H](c2ccc(Cl)c(Cl)c2)c2ccccc21 (relative stereo)	5.5	0.8	72	2400	0.14	660	4400	530	13			1.8
CC(C)N(C)[C@H]1C[C@@H](c2ccc(Cl)c(Cl)c2)c2ccccc21	25	1.4	1800	650	1.9	680	1800	960	73			
COC(=O)[C@H]1[C@@H](OC(=O)c2ccccc2)C[C@@H]2CC[C@H]1N2C [COCAINE]										7.92	3.61	
CC(C)N[C@H]1C[C@@H](c2ccc(Cl)c(Cl)c2)c2ccccc21 (relative stereo)	2.3	3.1	300	3500	0.21	450	1500	1400	130			0.43
CC(C)N(C)[C@@H]1C[C@@H](c2ccc(Cl)c(Cl)c2)c2ccccc21	34	1.1	1500	260	7.9	180	420	190	44	2.9	3.3	
CN(Cc1ccccc1)[C@@H]1C[C@@H](c2ccc(Cl)c(Cl)c2)c2ccccc21 (relative stereo)	21	4.6	3700	2800	6.7	120	1600	550	180	5.7		
CCCN(C)[C@H]1C[C@@H](c2ccc(Cl)c(Cl)c2)c2ccccc21 (relative stereo)	4	0.83	810	2000	0.8		540	1000	200			0.27
CCN[C@@H]1C[C@@H](c2ccc(Cl)c(Cl)c2)c2ccccc21 (relative stereo)	6.5	7.5	13	48	0.21	8.1	28	61	2	1		
Clc1ccc([C@@H]2C[C@H](NCc3ccccc3)c3ccccc32)cc1Cl (relative stereo)			> 10000	4800		1100	> 10000	5300	2100			
Clc1ccc([C@@H]2C[C@@H](NCc3ccccc3)c3ccccc32)cc1Cl (relative stereo)		1.6	> 10000	460		80	2600	130	380	> 20		
CN(C)[C@@H]1C[C@@H](c2ccc(Cl)c(Cl)c2)c2ccccc21 (stereo in doubt; (-)) [listing 2 of 2 here]		17			0.02							
CN[C@@H]1C[C@@H](c2ccc(Cl)c(Cl)c2)c2ccccc21 (relative stereo) [(R,S)-INDATRALINE]										1.2		
CCCN[C@@H]1C[C@@H](c2ccc(Cl)c(Cl)c2)c2ccccc21 (relative stereo)	3.7	0.24	480	55	9.1	220	130	53	130	8.1	2.3	2.4
CN(C)[C@@H]1C[C@@H](c2ccc(Cl)c(Cl)c2)c2ccccc21 (stereo in doubt; (+)) [listing 2 of 2 here]	110	14			0.053							
CC(C)(C)N[C@@H]1C[C@@H](c2ccc(Cl)c(Cl)c2)c2ccccc21 (relative stereo)	4.2	2.8	3100	150	8.4	130	310	370	740	> 28		2.1
CCCN[C@H]1C[C@@H](c2ccc(Cl)c(Cl)c2)c2ccccc21 (relative stereo)	2.6	2.2	1300	540	2.1	280	630	620	500			1.2
CC(C)N[C@@H]1C[C@@H](c2ccc(Cl)c(Cl)c2)c2ccccc21	2.6	1.6	240	110	4.7	32	75	51	93	3.1		0.68
